# Screening results from PubChem BioAssay.
# Hits are enriched below; roughly 5.3% of the tested compounds scored in any of these assays.
# Cav32 inh: Cav3.2 calcium influx blockers – cell-based, Fluo-4 calcium fluorescence, FDSS, MLSMR library, primary screen. Voltage-dependent T-type calcium channel subunit alpha-1H (Homo sapiens), O95180. Cav3.2-expressing cells; active compounds read low. B-score at 10 µM. 100,000 tested, 4% active;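 active = single-dose well whose peak fluorescence ratio is a statistical outlier from its plate by either plate-standardised score or position-corrected B-score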
# Target sequence (O95180 whole entry, looked up): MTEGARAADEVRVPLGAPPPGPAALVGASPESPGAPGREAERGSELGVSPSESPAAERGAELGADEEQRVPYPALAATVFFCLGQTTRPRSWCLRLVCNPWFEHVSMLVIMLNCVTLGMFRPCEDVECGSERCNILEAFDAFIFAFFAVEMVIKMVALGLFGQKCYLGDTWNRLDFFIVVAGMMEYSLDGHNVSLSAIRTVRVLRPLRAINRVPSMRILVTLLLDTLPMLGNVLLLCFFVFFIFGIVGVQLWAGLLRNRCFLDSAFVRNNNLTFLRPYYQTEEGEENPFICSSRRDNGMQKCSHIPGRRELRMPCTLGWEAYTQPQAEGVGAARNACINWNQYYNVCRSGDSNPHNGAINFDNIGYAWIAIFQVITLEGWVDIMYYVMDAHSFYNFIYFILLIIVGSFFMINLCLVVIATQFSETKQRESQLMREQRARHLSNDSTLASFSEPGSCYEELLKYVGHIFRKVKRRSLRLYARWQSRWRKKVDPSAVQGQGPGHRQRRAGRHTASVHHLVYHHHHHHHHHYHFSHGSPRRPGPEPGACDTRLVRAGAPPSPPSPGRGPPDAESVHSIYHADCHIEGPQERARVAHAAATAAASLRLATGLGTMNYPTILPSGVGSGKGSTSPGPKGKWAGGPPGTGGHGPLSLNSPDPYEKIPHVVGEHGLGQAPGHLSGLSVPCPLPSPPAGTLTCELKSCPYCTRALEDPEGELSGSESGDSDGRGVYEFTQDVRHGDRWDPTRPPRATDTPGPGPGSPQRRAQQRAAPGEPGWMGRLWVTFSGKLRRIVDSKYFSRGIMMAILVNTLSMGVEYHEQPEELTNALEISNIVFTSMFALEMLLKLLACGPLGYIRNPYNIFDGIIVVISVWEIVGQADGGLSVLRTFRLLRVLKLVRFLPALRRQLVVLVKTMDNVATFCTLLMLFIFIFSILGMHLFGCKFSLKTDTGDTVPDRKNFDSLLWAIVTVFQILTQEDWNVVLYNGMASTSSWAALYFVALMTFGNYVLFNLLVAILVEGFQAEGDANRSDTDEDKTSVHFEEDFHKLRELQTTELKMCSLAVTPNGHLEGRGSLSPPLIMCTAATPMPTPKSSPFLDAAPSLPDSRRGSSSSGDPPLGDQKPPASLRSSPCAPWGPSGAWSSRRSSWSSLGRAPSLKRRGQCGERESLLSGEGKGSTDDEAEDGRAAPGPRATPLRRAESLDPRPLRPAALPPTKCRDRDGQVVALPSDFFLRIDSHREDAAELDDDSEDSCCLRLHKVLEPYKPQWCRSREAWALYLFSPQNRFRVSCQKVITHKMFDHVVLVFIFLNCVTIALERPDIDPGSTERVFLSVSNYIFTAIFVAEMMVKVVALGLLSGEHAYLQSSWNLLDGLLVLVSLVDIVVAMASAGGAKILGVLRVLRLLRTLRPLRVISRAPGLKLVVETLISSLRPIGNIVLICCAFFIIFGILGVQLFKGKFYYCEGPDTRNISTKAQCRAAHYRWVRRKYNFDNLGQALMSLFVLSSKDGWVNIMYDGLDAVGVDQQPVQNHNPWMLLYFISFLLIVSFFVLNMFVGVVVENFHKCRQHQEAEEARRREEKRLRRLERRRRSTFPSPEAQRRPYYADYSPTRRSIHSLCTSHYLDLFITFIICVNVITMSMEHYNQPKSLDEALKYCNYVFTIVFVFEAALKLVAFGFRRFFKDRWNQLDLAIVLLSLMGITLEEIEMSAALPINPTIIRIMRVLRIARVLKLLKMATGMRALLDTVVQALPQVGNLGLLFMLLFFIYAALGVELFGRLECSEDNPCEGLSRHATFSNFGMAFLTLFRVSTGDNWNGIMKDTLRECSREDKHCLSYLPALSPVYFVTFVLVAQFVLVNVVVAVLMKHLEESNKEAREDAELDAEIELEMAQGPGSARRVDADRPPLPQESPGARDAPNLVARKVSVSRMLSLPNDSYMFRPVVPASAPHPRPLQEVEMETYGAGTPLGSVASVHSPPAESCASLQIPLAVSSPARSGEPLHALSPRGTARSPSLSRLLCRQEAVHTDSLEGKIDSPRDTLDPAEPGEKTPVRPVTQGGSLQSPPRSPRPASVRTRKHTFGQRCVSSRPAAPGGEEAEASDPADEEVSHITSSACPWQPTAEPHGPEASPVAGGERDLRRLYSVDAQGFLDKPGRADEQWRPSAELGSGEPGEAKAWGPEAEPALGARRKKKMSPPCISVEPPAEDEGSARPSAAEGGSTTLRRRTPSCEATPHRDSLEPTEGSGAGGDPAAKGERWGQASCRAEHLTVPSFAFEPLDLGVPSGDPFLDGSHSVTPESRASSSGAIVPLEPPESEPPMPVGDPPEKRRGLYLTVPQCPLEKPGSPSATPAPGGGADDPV
# PLK1 inh: human PLK1 kinase inhibitors, primary screen, biochemical, TR-FRET | Serine/threonine-protein kinase PLK1 (Homo sapiens), P53350 | recombinant PLK1 kinase, TR-FRET peptide phosphorylation | inhibition, % at 10 µM | 97,000 tested, 0.53% active | AID 619, 2007;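 active = inhibition of 50% or more in the single-concentration screen; inactive = inhibition below 50%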
# EphB4 ephrin blk: EphB4-ephrin-B2 interaction antagonists, primary screen, biochemical, TNYL-RAW peptide probe, fluorescence polarization | Ephrin type-B receptor 4 (Homo sapiens), P54760 | EphB4 LBD / TNYL-RAW-Alexa532 peptide | inhibition, % at 7 µM | 97,000 tested, 0.15% active;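 active = inhibition above the screen-wide mean inhibition plus 3 SD, cut at about 15% in these data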
# FAK inh: FAK kinase inhibitors, primary screen, biochemical; Focal adhesion kinase 1 (Homo sapiens), Q05397; 97,000 tested, 0.84% active; inhibition, %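 (tested at 7 µM)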; biochemical FAK kinase activity assay; in the data active = inhibition above about 19%
# HIV Rev-RRE inh: HIV-1 Rev-RRE binding inhibitors, primary screen, biochemical, FRET, protein-RNA interaction | P05866 | Rev peptide-RRE RNA binding | inhibition, % at 8 µM | 97,000 tested, 0.79% active | AID 704, 2007;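 active = inhibition above the screen-wide mean plus 3 SD, cut at about 35% in these data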
#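 System: Cy5-labelled duplex RRE RNA binding fluorescein-labelled HIV Rev peptide; Signal: fluorescein-to-Cy5 FRET, 480 nm excitation; Also added: labelled Rev peptide; Compound: one concentration, 8 µM nominal; Buffer or medium: HEPES pH 7.5 salt buffer with EDTA; Read-out: % inhibition of FRET ratio versus controls; Schedule: 5 min preincubation and 15 min binding, 25 °C.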
# Plk1 PBD FP: Plk1 polo box domain binding inhibitors, primary screen, biochemical, fluorescence polarization; Plk1 PBD phosphopeptide binding; AID 693, 2007; 97,000 tested, 0.13% active; inhibition, %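 (tested at about 20 µM)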; in the data active = inhibition above about 34%, passing the limit was not always enough
# A number is an active result; – = inactive; · = no result shown; [ ] = dose if it differs, or a comment.
SMILES,Cav32 inh,PLK1 inh,EphB4 ephrin blk,FAK inh,HIV Rev-RRE inh,Plk1 PBD FP
CC1=CCC[C@@H]2[C@@](C)(CC/C(C)=C/C(=O)O)[C@H](C)CC[C@@]12C,–,·,·,·,·,·
COc1ccc(Cn2c(CCC(=O)Nc3ccc(C)c(C)c3)nc3cccnc32)cc1,-3.47,–,–,–,–,–
CN(CCOc1ccc(-c2ccn(S(=O)(=O)c3ccc(Cl)cc3)n2)cc1)c1ccccn1,-4.7,–,–,–,–,–
CCc1ccc(Cn2nnc(C(=O)Nc3ccc(OC)cc3OC)c2N)cc1,–,–,–,–,–,–
N#C/C(=C/c1ccc(N2CCCCCC2)o1)c1ccc(Cl)cc1,-5.72,–,–,–,96.6[fluorescence artefact?],–
On1c2c(c3c4nonc4ccc31)CCCC2,-5.8,51,–,–,–,–
Cc1ccc(/C(O)=C2\C(=O)C(=O)N(c3cc(C)on3)C2c2cccc(Cl)c2)cc1 (centres undefined),-3.1,–,–,–,–,–
O=C(Nc1ccc2c(c1)OCCO2)c1cc2sccc2n1Cc1ccc(F)cc1,–,–,–,–,–,–
CCCCCCC(=O)Nc1ccc(C(=O)N/N=C/c2cccnc2)cc1,–,–,–,–,–,–
CC(Oc1ccc(Cl)cc1)c1ccnn1S(=O)(=O)c1ccccc1 (centres undefined),-6.1,–,–,–,–,–
CCOc1ccc(-n2cc(C(=O)NC(C)C)c3cc(OC)c(OC)cc3c2=O)cc1,–,54,–,–,–,–
O=c1c2ccccc2c(C=NCCc2ccccc2)c(O)n1Cc1ccccc1,-3.9,–,–,–,–,–
O=C(Cc1cccs1)N(Cc1cccs1)C1(C(=O)NC2CCCCC2)CCCCC1,-5.5,–,–,–,–,–
CC(C)c1nc(CN(C)C(=O)N[C@H](C(=O)N[C@@H](Cc2ccccc2)C[C@H](O)[C@H](Cc2ccccc2)NC(=O)OCc2cncs2)C(C)C)cs1,-5.6,·,·,·,·,·
CCOn1c(=O)c(-c2ccc(OC)cc2)[n+]([O-])c2ccccc21,–,–,–,–,–,–
O=C(CSCc1ccc(Cl)cc1)Nc1ccc2c(c1)OCO2,-5.6,–,–,–,–,–
COc1ccccc1C1C(C#N)=C(N)N(c2cccnc2)C2=C1C(=O)CC(C)(C)C2 (centres undefined),–,–,–,–,–,–
Cc1cc(N2C(=O)C(=O)/C(=C(/O)c3ccc(F)cc3)C2c2cccc(Br)c2)no1 (centres undefined),–,–,–,–,–,–
O=C(CSC1=NCCS1)Nc1ccc(S(=O)(=O)NC2CCCCC2)cc1,–,–,–,–,–,–
O=C(CCN1CCN(c2ccc(Cl)cc2)CC1)Nc1nccs1,–,62,–,–,–,–
CCOC(=O)N1CCN(C(=O)CN(c2cccc(C(F)(F)F)c2)S(C)(=O)=O)CC1,–,–,–,–,–,–
CC(C)CCNc1nnnc2c1sc1nc(N3CCOCC3)c3c(c12)CC(C)(C)SC3,-4.8,–,–,–,–,–
COc1ccc2c(c1)C(=O)/C(=C/C=C/c1ccccc1)CC2,-4.7,–,–,–,–,–
C=CCn1c(SCC(=O)N2CC(=O)Nc3ccccc32)nc2scc(-c3cccs3)c2c1=O,-7.2,–,–,–,–,–
CN1CCCc2cc3c(C(F)(F)F)cc(=O)oc3nc21,·,–,–,–,70.9,–
SMILES,Cav32 inh,PLK1 inh,EphB4 ephrin blk,FAK inh,HIV Rev-RRE inh,Plk1 PBD FP
COc1cc2c(cc1OC)CN(CC(=O)Nc1ccc(C#N)cc1)CC2,–,–,–,–,–,–
Cc1cc(NC(=O)CCC(=O)N(CC(=O)NC2CCCC2)c2ccc3c(c2)OCCO3)no1,–,–,–,–,–,–
Cc1ccc(NC(C#N)c2ccccc2OCc2ccccc2)cc1 (centres undefined),·,–,–,–,–,–
Cc1c(C(=O)NCc2ccccn2)oc2ccccc12,–,–,–,–,–,–
Cc1noc(C)c1CSc1nc2ccccc2n1CCc1ccccc1,-4.14,–,–,–,–,–
CC(C)(C)N(Cc1ccccc1)C(=O)c1ccc2c(c1)OCCO2,-4.3,–,–,–,–,–
Cc1ccccc1N(CC(=O)N/N=C/c1ccc(Cl)cc1)C(=O)c1ccccc1,-5.2,–,–,–,–,–
COCCN(C(=O)CNC(=O)c1ccco1)C(C(=O)NC1CCCCC1)c1cccs1 (centres undefined),–,–,–,–,–,–
CC(NC(=O)CCSc1nc(-c2ccc3c(c2)OCO3)cc(C(F)(F)F)n1)c1ccccc1 (centres undefined),-5.2,–,–,–,–,–
